Activity calls are given as the source filed them. No cut-off for these calls is given here.

The target in test [1] is 72 kDa type IV collagenase (Homo sapiens, UniProt P08253). The test is described as follows: Inhibitory activity against MMP2.
For test [2], the target named is T1, Matrix metalloproteinase-9 (Homo sapiens, UniProt P14780). Description: Inhibitory activity against MMP9.
Test [3] deals with Macrophage metalloelastase (Homo sapiens, UniProt P39900). The test is described as follows: Inhibitory activity against MMP12.
Macrophage metalloelastase, sequence (P39900 whole entry): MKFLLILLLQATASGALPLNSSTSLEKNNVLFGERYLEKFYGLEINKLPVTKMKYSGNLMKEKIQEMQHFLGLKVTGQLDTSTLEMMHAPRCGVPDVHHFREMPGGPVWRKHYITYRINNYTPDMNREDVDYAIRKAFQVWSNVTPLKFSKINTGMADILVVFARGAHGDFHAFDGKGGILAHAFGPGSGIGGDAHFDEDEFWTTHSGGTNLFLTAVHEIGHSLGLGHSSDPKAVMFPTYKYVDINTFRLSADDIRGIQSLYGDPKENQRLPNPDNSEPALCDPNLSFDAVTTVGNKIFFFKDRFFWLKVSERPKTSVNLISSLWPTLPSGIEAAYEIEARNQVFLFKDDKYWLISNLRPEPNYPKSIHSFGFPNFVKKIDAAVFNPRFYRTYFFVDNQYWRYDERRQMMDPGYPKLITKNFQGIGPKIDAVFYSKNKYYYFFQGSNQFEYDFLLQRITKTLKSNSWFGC
The target in test [4] is T2, Interstitial collagenase (Homo sapiens) (UniProt P03956).
T2 sequence (whole entry): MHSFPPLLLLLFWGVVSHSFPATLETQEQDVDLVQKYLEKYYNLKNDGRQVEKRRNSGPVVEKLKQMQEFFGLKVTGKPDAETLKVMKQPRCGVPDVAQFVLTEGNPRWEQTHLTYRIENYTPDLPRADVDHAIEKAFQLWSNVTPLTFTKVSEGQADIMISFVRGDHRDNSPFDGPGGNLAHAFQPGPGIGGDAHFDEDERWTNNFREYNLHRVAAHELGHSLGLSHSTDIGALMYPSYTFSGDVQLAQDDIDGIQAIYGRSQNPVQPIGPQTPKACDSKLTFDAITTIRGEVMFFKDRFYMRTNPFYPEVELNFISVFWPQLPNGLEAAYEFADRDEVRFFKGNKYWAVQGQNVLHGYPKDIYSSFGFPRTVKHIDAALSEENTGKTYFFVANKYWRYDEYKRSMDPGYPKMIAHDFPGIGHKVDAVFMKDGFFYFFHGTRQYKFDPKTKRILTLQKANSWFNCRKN
The test is described as follows: Inhibitory activity against MMP1 upto 50uM.

Test [5] concerns the target T1, Matrix metalloproteinase-9. The test is described as follows: Inhibitory activity against MMP9 upto 50uM.
For test [6], the target named is T3, Matrix metalloproteinase-14 (Homo sapiens, UniProt P50281). The test is described as follows: Inhibitory activity against MMP14 upto 50uM.
Test [7] has as its target T4, Matrix metalloproteinase-15 (Homo sapiens, UniProt P51511). Description: Inhibitory activity against MMP15 upto 50uM.
Target sequence in this assay (P51511 132-669 limits assumed): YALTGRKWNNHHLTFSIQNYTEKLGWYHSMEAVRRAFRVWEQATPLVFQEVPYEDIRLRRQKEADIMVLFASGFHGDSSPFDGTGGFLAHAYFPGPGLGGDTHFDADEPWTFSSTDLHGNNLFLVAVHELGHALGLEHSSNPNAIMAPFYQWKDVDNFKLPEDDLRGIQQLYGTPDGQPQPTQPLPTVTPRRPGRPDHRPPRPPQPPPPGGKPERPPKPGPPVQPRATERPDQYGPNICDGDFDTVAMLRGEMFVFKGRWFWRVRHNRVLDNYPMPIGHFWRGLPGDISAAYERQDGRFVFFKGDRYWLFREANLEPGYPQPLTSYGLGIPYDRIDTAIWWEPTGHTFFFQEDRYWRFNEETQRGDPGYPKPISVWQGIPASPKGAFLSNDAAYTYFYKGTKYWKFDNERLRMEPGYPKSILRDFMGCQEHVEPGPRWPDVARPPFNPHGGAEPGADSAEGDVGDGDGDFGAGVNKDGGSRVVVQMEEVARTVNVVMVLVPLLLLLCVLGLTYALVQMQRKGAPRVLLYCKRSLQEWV
In test [8] the target is T5, Matrix metalloproteinase-16 (Homo sapiens, UniProt P51512). The test is described as follows: Inhibitory activity against MMP16 upto 50uM.
T5 sequence (P51512 whole entry): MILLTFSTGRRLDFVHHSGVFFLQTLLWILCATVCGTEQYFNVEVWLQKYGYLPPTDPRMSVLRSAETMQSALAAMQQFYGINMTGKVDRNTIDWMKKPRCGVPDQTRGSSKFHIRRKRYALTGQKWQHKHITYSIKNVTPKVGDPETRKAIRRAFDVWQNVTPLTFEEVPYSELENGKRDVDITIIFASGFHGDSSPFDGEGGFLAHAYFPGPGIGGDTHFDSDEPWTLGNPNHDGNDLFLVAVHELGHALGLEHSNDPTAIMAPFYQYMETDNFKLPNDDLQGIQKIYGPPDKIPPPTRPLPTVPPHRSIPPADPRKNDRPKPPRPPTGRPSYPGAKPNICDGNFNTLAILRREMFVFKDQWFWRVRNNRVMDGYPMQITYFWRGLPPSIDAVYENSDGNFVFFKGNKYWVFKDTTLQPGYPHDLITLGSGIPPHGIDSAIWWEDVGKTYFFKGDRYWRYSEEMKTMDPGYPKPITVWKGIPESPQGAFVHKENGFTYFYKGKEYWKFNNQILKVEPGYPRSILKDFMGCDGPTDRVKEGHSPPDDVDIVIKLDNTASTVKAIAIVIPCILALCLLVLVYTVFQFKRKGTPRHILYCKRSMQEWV
Test [9] deals with T6, Matrilysin (Homo sapiens) (UniProt P09237).
T6 sequence (whole entry): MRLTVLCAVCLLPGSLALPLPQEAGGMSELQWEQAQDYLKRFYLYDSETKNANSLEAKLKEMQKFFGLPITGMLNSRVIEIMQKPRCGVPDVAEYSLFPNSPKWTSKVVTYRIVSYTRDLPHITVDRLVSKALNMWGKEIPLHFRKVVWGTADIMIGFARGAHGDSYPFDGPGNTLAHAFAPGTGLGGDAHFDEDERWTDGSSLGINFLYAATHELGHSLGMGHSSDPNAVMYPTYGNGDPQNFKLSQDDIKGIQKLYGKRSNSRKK
The test is described as follows: Inhibitory activity against MMP7 upto 50 uM.

Test [10] has as its target T7, Matrix metalloproteinase-26 (Homo sapiens) (UniProt Q9NRE1).
T7 sequence (whole entry): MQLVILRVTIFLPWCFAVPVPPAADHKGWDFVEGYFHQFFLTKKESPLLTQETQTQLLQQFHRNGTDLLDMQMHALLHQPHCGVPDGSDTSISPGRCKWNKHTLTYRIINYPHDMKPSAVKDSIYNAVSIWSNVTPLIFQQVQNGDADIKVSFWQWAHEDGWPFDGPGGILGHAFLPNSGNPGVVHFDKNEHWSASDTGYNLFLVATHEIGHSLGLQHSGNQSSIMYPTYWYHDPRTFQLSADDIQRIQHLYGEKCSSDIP
Description: Inhibitory activity against MMP26 upto 50uM.

The target of test [11] is T6, Matrilysin (Homo sapiens). Description: Inhibitory activity against MMP7 upto 50uM.
Another test has as its system Syrian golden hamster. The test is described as follows: Increase in lung weight, lung volumes, relative lung volumes and right ventricular hypertropy in PPE-treated Syrian hamster at 5 mg/kg. The arrangement: dose 5 mg/kg. As to conditions: Mesocricetus auratus, Heart right ventricle. The test is classed as functional, organism-based. The method, boiled down: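 Male golden Syrian hamsters with PPE-induced emphysema, compared with saline-treated controls, PPE-only animals and compound/saline-treated animals. Read-outs were wet weight of the left lung, lung volume, relative lung volume and right ventricular hypertrophy.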

The target of test [12] is T3, Matrix metalloproteinase-14. The test is described as follows: Inhibitory activity against MMP14.
The target in test [13] is T4, Matrix metalloproteinase-15. The test is described as follows: Inhibitory activity against MMP15.
Target sequence in this assay (P51511 whole entry): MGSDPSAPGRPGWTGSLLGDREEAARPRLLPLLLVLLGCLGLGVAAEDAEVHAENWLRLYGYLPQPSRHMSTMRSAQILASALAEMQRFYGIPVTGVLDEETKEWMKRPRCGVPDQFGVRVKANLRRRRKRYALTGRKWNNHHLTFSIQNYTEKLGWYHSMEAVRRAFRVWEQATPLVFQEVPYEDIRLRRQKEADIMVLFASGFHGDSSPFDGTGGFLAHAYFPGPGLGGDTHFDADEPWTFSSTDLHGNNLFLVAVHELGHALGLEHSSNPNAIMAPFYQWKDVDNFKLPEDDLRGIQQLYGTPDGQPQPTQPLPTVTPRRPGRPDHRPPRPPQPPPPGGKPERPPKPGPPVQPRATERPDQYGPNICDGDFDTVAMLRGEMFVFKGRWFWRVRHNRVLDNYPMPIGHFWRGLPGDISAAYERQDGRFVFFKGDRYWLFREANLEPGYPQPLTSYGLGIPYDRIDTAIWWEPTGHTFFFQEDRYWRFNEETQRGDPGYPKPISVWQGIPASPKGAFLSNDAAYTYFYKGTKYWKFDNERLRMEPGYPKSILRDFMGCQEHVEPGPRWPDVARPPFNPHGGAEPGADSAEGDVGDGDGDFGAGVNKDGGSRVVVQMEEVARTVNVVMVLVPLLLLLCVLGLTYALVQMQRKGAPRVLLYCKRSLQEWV
In test [14] the target is T5, Matrix metalloproteinase-16. Description: Inhibitory activity against MMP16.
Test [15] concerns the target T8, Matrix metalloproteinase-26 (Homo sapiens, UniProt Q9NRE1).
T8 sequence (Q9NRE1 whole entry): T7 sequence (whole entry)
The test is described as follows: Inhibitory activity against MMP26.

T1 sequence (P14780 whole entry): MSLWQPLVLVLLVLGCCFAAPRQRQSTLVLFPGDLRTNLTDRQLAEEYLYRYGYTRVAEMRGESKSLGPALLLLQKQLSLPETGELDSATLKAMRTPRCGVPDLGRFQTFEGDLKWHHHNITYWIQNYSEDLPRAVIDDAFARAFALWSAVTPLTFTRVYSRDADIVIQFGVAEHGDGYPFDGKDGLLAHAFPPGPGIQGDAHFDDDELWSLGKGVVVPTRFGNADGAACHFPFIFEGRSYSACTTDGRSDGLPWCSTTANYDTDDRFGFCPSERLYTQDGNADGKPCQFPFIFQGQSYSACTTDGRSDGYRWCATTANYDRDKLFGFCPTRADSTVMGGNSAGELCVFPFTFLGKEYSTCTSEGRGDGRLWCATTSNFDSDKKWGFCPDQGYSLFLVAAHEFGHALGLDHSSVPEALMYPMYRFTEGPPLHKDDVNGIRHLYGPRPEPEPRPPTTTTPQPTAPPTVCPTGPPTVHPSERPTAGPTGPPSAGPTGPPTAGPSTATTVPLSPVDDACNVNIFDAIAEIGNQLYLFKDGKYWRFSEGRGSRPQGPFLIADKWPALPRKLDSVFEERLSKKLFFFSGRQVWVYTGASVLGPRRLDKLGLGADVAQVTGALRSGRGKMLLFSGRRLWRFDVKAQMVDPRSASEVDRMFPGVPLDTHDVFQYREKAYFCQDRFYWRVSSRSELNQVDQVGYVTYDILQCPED
72 kDa type IV collagenase, sequence (P08253 whole entry): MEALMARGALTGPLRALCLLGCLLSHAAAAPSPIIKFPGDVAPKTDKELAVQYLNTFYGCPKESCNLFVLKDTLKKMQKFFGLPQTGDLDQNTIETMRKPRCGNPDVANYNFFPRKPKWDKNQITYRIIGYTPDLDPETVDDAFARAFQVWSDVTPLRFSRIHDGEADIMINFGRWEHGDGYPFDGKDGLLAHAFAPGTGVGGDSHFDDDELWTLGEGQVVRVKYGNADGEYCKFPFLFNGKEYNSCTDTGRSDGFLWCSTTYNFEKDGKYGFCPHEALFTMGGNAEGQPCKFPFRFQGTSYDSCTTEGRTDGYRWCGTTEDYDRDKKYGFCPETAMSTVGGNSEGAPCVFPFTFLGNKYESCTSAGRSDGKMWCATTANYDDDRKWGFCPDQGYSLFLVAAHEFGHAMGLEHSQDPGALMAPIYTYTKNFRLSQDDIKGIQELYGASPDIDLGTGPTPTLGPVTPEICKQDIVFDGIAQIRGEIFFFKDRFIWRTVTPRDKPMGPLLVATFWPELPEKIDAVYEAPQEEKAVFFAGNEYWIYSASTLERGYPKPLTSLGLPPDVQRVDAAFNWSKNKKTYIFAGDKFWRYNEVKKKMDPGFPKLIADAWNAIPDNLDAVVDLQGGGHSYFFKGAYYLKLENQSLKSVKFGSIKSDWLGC

Broadly, the IC50 is the midpoint of a concentration-inhibition curve. `O=C(O)CC(Cc1ccc(F)cc1)C(=O)c1ccc(C#Cc2ccccc2)cc1` (stereo unspecified): the 50% inhibitory concentration (IC50) in [1] came to 3430 nM; in [2], 10 µM; in test [3] it was 1140 nM.

As for `O=C(O)CCC(=O)c1ccc(C#CCOCc2ccccc2)cc1`, the outcome in test [4], in test [5], in [6], in test [7], in test [8] and in [9] was inactive. Moreover, the IC50 was 23100 nM in test [1] and 25700 nM in [3].

Regarding `CCCCCCCCC#Cc1ccc(C(=O)CCC(=O)O)cc1`, the result in test [4], in test [5], in [6], in [7], in [8] and in test [10] was inactive. The result in test [9] was inactive. Also, the IC50 in [1] worked out at 3070 nM; in test [3], 12500 nM.

As for `O=C(O)CC(CC1CCCC1)C(=O)c1ccc(C#Cc2ccccc2)cc1` (stereo unspecified), the IC50 in test [1] stood at 1120 nM; in [2], 3.39 µM; in [3], 320 nM.

Regarding `CCC(CC(=O)O)C(=O)c1ccc(C#CCOCc2ccccc2)cc1` (stereo unspecified), the result in [4], in [5], in [6], in test [7], in [8] and in test [10] was inactive. For the same compound, the outcome in test [9] was inactive. Moreover, the IC50 in test [1] is 5740 nM; in [3] it was 7560 nM.

For `CCCCCCC(CC(=O)O)C(=O)c1ccc(C#Cc2ccccc2)cc1` (stereo unspecified), the values for the IC50 in [1], in test [2] and in test [3] were 1660 nM, 5.41 µM and 450 nM, respectively.

As to `CCCCCCC(CC(=O)O)C(=O)c1ccc(C#Cc2ccc(Cl)cc2)cc1` (stereo unspecified), the result in test [4], in test [11], in [7], in [8], in test [10] and in test [9] was inactive. The outcome with Syrian golden hamster was Active. The values for the IC50 in [1], in [2] and in test [3] were 550 nM, 1.51 µM and 200 nM, respectively.

Regarding `O=C(O)CCC(=O)c1ccc(C#CCO)cc1`, the outcome in test [4], in [5], in test [6], in test [7], in test [8] and in test [10] was inactive. The result in test [9] was inactive. Further, the IC50 in test [1] came to 15400 nM; in test [3], 24700 nM.

For `CCC(CC(=O)O)C(=O)c1ccc(C#Cc2ccccc2)cc1` (stereo unspecified), the outcome in test [4] and in [9] was inactive. Further, the IC50 turned out to be 440 nM in test [1]; 3.6 µM in test [2]; 480 nM in [3]; 30.6 µM in test [12]; 13.9 µM in test [13]; 32 µM in test [14]. Moreover, in test [15], it took 18.1 µM to reach half-maximal inhibition (IC50).

For the compound `O=C(O)CC(Cc1ccccc1)C(=O)c1ccc(C#Cc2ccccc2)cc1` (stereo unspecified), the IC50 turned out to be 2110 nM in [1], 9.29 µM in test [2] and 600 nM in test [3].

(Values after ChEMBL document CHEMBL1148611, “Selective inhibition of matrix metalloproteinase isozymes and in vivo protection against emphysema by substituted gamma-keto carboxylic acids” (J Med Chem, 2006).)
